# Measurements from ChEMBL document CHEMBL1124157, “Absolute configurations and pharmacological activities of the optical isomers of fluoxetine, a selective serotonin-uptake inhibitor” (J Med Chem, 1988).
# What was measured:
# Type in all cases: functional
# [1] = test system: Mus musculus; assay: Antagonistic activity against acetic acid induced abdominal constriction (writhing) in mice, when administered in combination with 0.2 mg/kg of morphine; conditions: Abdomen
# Outline: (§1)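 Male CF-1 mice (~20 g), fasted overnight, five per point, each used once. Drug given sc in distilled water, 10 mL/kg, 20 min before 0.6% acetic acid ip (10 mL/kg). Writhes counted for 10 min starting 5 min after acid. Percent inhibition versus same-day controls; ED50 by probit least-squares of log dose.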
# [2] = species on record: Mus musculus; assay: Ability to antagonize p-chloroamphetamine-induced depletion of brain serotonin in mouse
# Outline: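 Male albino mice (16–20 g), groups of five; compound given ip as aqueous solution, then 1 h later p-chloroamphetamine HCl 20.6 mg/kg ip. Decapitation 6 h after that; whole brains frozen on dry ice, stored at -15 °C, serotonin measured by HPLC with electrochemical detection. ED50 from dose-response.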
# [3] = species on record: Mus musculus; assay: Antagonistic activity against acetic acid induced abdominal constriction (writhing) in mice; conditions: Abdomen; outline: as §1
# [4] = species on record: Mus musculus; assay: Inhibition of serotonin uptake carrier in mice
# [5] = species on record: Rattus norvegicus; assay: Ability to antagonize saccharin-induced drinking (palatability-induced ingestion) in rats
# Outline: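 Long-Evans hooded male rats (400–600 g, n=24), individually housed, given 2 h weekday access to 0.01 M sodium saccharin; water and chow free except 0.5 h before and during access. Drug ip, 1 mL/kg, 0.5 h before access. Intake expressed as ratio to nearest noninjection (Thursday) control, normalized to distilled-water group = 100%; mean of four to six rats; ED50 with 95% confidence limits.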
Structure (SMILES),ED50 [1] [mg/kg],ED50 [2] [mg/kg],ED50 [3] [mg/kg],Ki [4] [µM],ED50 [5] [mg/kg]
CNCC[C@@H](Oc1ccc(C(F)(F)F)cc1)c1ccccc1 [R-FLUOXETINE],3.6,1.2,15.3,0.021,6.1
CNCC[C@H](Oc1ccc(C(F)(F)F)cc1)c1ccccc1,5.7,2.1,25.7,0.033,4.9
